# Results as given in PubChem BioAssay AID1483 (NMMLSC, 2009).
# The list shows a part of the results. Values without a mark were called inactive.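 Rule for the calls: active = fluorescence beyond the plate control mean plus 3 SD, with a fluorescence-to-maximum score over 2 (cut at about 25 in these data); inactive = the rest.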
# Assay: green-channel fluorescence of compounds in CCRF-Adr cells – cell-based, 488/530 nm, flow cytometry, artefact control for ABC transporter inhibitor project, confirmation (AID 1483)
# Conditions: compound autofluorescence 488/530 nm, at 6.6 µM, hits give high values
# Procedure, shortened: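 System: drug-resistant CCRF-Adr cells; quantity: 3 million cells/mL final; probe or stimulus: no JC-1 substrate added, compound fluorescence only; dosing: one dose, 6.6 µM; timing: 10 min rotation at 25 °C; benchmarks: DMSO control wells; detection: flow cytometry, median green fluorescence at 530 ± 20 nm; read-out: compound-treated cell MFI minus DMSO-treated cell MFI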
smiles,measurement,value
COC(=O)COc1cc(C)cc2oc(=O)c3c(c12)CCCC3,fluorescence,2.91
